13 compounds from ChEMBL document CHEMBL1121584, “Soft drugs. 3. A new class of anticholinergic agents” (J Med Chem, 1980) can be followed below.

Data set [1] is described as follows: Half life period was measured at 37 degree C in dog plasma from d[quant]/dt. Format: ADME, Canis lupus familiaris. In a few lines: (§1)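 Fresh dog blood was centrifuged and the upper layer filtered through 0.8 and 0.2 µm membranes. 2 mL plasma samples with gentisic acid internal standard were incubated. 5 µL aliquots taken at intervals were assayed against acid standard curves in methanol. Rates came from acid appearance or quaternary salt loss.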

The species entered for data set [2] is Canis familiaris. The data set is described as follows: The hydrolytic kinetics expressed as Kobs was measured in dog plasma at 37 degree C. Format: ADME, Canis lupus familiaris. The method in brief:
as §1

A short description of data set [3]: Half life period was measured at 7.4 pH from d[acid]/dt. Format: ADME. The following applies: pH 7.4. The method in brief: (§2)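 Chemical hydrolysis in 0.5 M potassium phosphate, pH 7.4, 37 °C. Rate was followed by appearance of the acid product or loss of the quaternary salt. Where salt contained amine hydrochloride, initial concentration was taken from final acid after complete hydrolysis. Half-life was estimated from both where resolved.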

The species named for data set [4] is Cavia porcellus. The data set is described as follows: Anticholinergic activity was measured by the guinea pig ileum test; c = NA means no activity found at the doses used. Format: functional. The method in brief:
(§3)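 Guinea pig whole ileum strips in McEwan's solution, gassed with O2/CO2 95:5, 37 °C organ bath, 1 g tension. Cumulative acetylcholine concentration-response curves were run to constancy, then repeated after 15–20 min equilibration with increasing antagonist concentrations. Mean curves gave dose ratios, from which competitive antagonism and pA2 were derived.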

A short description of data set [5]: Cholinergic potency was expressed in terms of relative activity vs acetylcholine. The class given is functional.
The species entered for data set [6] is Cavia porcellus. The data set is described as follows: Anticholinergic activity was measured by the guinea pig ileum test. Format: functional. As to conditions: Cavia porcellus, Ileum; read-out: pA2 (converted). In a few lines: as §3
Data set [7] is filed under the species Cavia porcellus. The data set is described as follows: Antihistamine activity was measured by the guinea pig ileum test. The class given is functional. The following applies: Cavia porcellus, Ileum; read-out: pA2 (converted). In a few lines:
(§4)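 Guinea pig ileum strips, McEwan's solution, Carbogen, 37 °C, 1 g tension. Cumulative histamine concentration-response curves were recorded before and after 15–20 min equilibration with rising antagonist concentrations. pA2 came from dose ratios of mean curves.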

Data set [8] in a line: Cholinergic potency was expressed in terms of relative activity vs acetylcholine; c = NA means no activity found at the doses used. Format: functional.
Data set [9] is filed under the species Cavia porcellus. The data set is described as follows: Antihistamine activity was measured by the guinea pig ileum test; c = NA means no activity found at the doses used. The class given is functional. The method in brief:
as §4

For data set [10], the species on record is Canis familiaris. Briefly: The hydrolytic kinetics expressed as Kobs was measured in dog plasma at 36 degree C. The class given is ADME, Canis lupus familiaris. In a few lines:
as §1

A short description of data set [11]: The hydrolytic kinetics expressed as Kobs was measured at 7.4 pH at 37 degree C. The class given is ADME. As to conditions: pH 7.4. In a few lines:
as §2

Data set [12] in a line: The hydrolytic kinetics expressed as Kobs was measured at 9.4 pH at 36 degree C. The class given is ADME. The following applies: pH 9.4. In a few lines: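 Hydrolysis in 0.1 M sodium carbonate-bicarbonate, pH 9.4, ionic strength 0.5 (NaCl added), 36 °C. Kobsd was followed from the rate of acid formation.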
The species named for data set [13] is Felis catus. Briefly: acetylcholine antagonist effect of compound on cat blood pressure at concentration 5.7*10e-9 in 1 min. Format: functional. In a few lines: (§5)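 Adult cats anesthetized ip with α-chloralose (80 mg/kg) plus sodium pentobarbitone (6 mg/kg), bilaterally vagotomized, artificially respired. Carotid arterial pressure recorded. Drugs given iv via brachial vein. Acetylcholine dose giving 70-80% of maximal vasodepressor response used throughout. Test drug injected, acetylcholine response checked 1 min later, then every ~2-3 min. Value is % of control vasodepressor response to acetylcholine.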

The species named for data set [14] is Felis catus. Briefly: acetylcholine antagonist effect of compound on cat blood pressure at concentration 5.7*10e-9 in 2 min. Format: functional. The method in brief: as §5
For data set [15], the species on record is Felis catus. Briefly: acetylcholine antagonist effect of compound on cat blood pressure at concentration 5.7*10e-8 in 13 min. The class given is functional. In a few lines:
(§6)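 Adult cats under ip α-chloralose (80 mg/kg) plus pentobarbitone (6 mg/kg), bilaterally vagotomized and artificially respired. Carotid blood pressure was recorded. An iv acetylcholine dose giving 70–80% of maximal vasodepressor response was used. After iv test drug, acetylcholine responses were checked at 1 min and then every 2–3 min and expressed as % of control. Doses were given in mol/kg, escalating after recovery.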

Data set [16] is filed under the species Felis catus. Briefly: acetylcholine antagonist effect of compound on cat blood pressure at concentration 5.7*10e-8 in 18 min. Format: functional. The method in brief:
as §6

Data set [17] deals with Felis catus. The data set is described as follows: acetylcholine antagonist effect of compound on cat blood pressure at concentration 5.7*10e-8 mol/kg in 1 min. Format: functional. In a few lines: as §6
For data set [18], the species on record is Felis catus. The data set is described as follows: acetylcholine antagonist effect of compound on cat blood pressure at concentration 5.7*10e-8 in 23 min. The class given is functional. In a few lines: as §6
The species entered for data set [19] is Felis catus. The data set is described as follows: acetylcholine antagonist effect of compound on cat blood pressure at concentration 5.7*10e-8 in 5 min. Format: functional. The method in brief: as §5
The species entered for data set [20] is Felis catus. Briefly: acetylcholine antagonist effect of compound on cat blood pressure at concentration 5.7*10e-8 in 9 min. Format: functional. The method in brief: as §5
For data set [21], the species on record is Felis catus. The data set is described as follows: acetylcholine antagonist effect of compound on cat blood pressure at concentration 5.7*10e-9 in 4 min. Format: functional. In a few lines: as §5
For data set [22], the species on record is Felis catus. The data set is described as follows: acetylcholine antagonist effect of compound on cat blood pressure at concentration 5.7*10e-9 in 7 min. Format: functional. The method in brief:
as §5

The species named for data set [23] is Cavia porcellus. Briefly: Anticholinergic activity was measured by the guinea pig ileum test; c = NA means no activity found at the doses used. As to conditions: read-out: pA2 (converted). Format: functional. The method in brief:
as §3

Data set [24] is filed under the species Cavia porcellus. Briefly: Antihistamine activity was measured by the guinea pig ileum test; c = NA means no activity found at the doses used. Format: functional. The method in brief: as §4
For data set [25], the species on record is Felis catus. The data set is described as follows: acetylcholine antagonist effect of compound on cat blood pressure at concentration 5.4*10e-8 in 2 min.
The species entered for data set [26] is Felis catus. The data set is described as follows: acetylcholine antagonist effect of compound on cat blood pressure at concentration 5.4*10e-8 in 28 min.
The species named for data set [27] is Felis catus. The data set is described as follows: acetylcholine antagonist effect of compound on cat blood pressure at concentration 5.4*10e-8 in 33 min.
The species entered for data set [28] is Felis catus. Briefly: acetylcholine antagonist effect of compound on cat blood pressure at concentration 5.4*10e-8 in 38 min.
The species named for data set [29] is Felis catus. Briefly: acetylcholine antagonist effect of compound on cat blood pressure at concentration 5.4*10e-8 in 44 min.
The species named for data set [30] is Cavia porcellus. Briefly: Anticholinergic activity was measured by the guinea pig ileum test; NA means no activity found at the doses used. Format: functional. In a few lines: as §3
Data set [31] in a line: Cholinergic potency was expressed in terms of relative activity vs acetylcholine; NA means no activity found at the doses used. Format: functional.

Molecules are shown by their SMILES.

Take `C[N+]1(COC(=O)Cc2ccccc2)CCOCC1.[Cl-]`: the half-life in data set [1] was 4 h; in data set [3], 8 h. Moreover, the K obs in the data set listed under Canis familiaris [2] was 1.73 min⁻¹.

Regarding `CCC(C)C(=O)OC[N+]12CCC(CC1)CC2` (stereo unspecified), the pA2 entry in the data set filed under Cavia porcellus [4] is “No activity”. The same compound displayed an Activity in [5] of 1.

On to `Cn1cc[n+](COC(=O)C23CC4CC(CC(C4)C2)C3)c1`, for which the results for the Kb in the data set listed under Cavia porcellus [6] and in the data set filed under Cavia porcellus [7] were 2000 nM and 5010 nM, respectively. In addition, the Activity result in data set [8] is “No activity”.

As for `CC[N+](CC)(CC)COC(=O)C(c1ccccc1)C1CCCC1` (stereo unspecified), the pA2 result in the data set filed under Cavia porcellus [9] is “No activity”. In addition, the Activity entry in [8] was “No activity”.

Turning to `CCC(C)C(=O)OC[N+]12CCC(CC1)C(OC(C)=O)C2` (stereo unspecified), in the data set filed under Cavia porcellus [4], the pA2 entry is “No activity”. The compound further returned an Activity in [5] of 1.

With `C[N+]1(COC(=O)C(c2ccccc2)C2CCCC2)CCCC1.[Cl-]` (stereo unspecified), the half-life in data set [1] was 6.5 h; in data set [3] it was 20 h. For the same compound, the K obs came to 0.00144 min⁻¹ in the data set listed under Canis familiaris [10], 0.00168 min⁻¹ in the data set filed under Canis familiaris [2], 0.000578 min⁻¹ in data set [11] and 0.139 min⁻¹ in data set [12]. The Response in the data set filed under Felis catus [13] came to 0%; in the data set filed under Felis catus [14] it was 0%; in the data set listed under Felis catus [15], 31%; in the data set listed under Felis catus [16] it was 63%; with Felis catus [17], 0%; in the data set filed under Felis catus [18], 63%. Moreover, the Response is reported as 0% in the data set filed under Felis catus [19]; 0% in the data set filed under Felis catus [20]; 67% in the data set listed under Felis catus [21]; 100% in the data set filed under Felis catus [22]; 0% in the data set listed under Felis catus [25]; 69% in the data set listed under Felis catus [26]. Also, the Response in the data set listed under Felis catus [27] stood at 81%; in the data set filed under Felis catus [28] it was 88%; in the data set filed under Felis catus [29], 88%. Besides, in the data set filed under Cavia porcellus [23], the Kb is 3.98 nM. Also, the pA2 result in the data set filed under Cavia porcellus [24] is “No activity”. Besides, the Activity entry in data set [5] is “No activity”.

In the case of `Cn1cc[n+](COC(=O)C(c2ccccc2)C2CCCC2)c1` (stereo unspecified), the Kb is 15.8 nM in the data set listed under Cavia porcellus [6] and 501 nM in the data set listed under Cavia porcellus [7].

Consider `CC[N+](CC)(COC(=O)C(C)(C)C)CC(=O)Nc1c(C)cccc1C`, for which, in the data set filed under Cavia porcellus [4], the pA2 entry was “No activity”. For the same compound, the Activity in data set [5] is 1.

With `CC[N+](CC)(CC)COC(=O)C1(c2ccccc2)CCCC1`, in the data set filed under Cavia porcellus [6], the Kb is 79.4 nM. In addition, the pA2 result in the data set listed under Cavia porcellus [9] is “No activity”.

With `CC1CCC[N+]1(C)COC(=O)C(c1ccccc1)C1CCCC1` (stereo unspecified), the Kb in the data set filed under Cavia porcellus [6] is 0.501 nM; in the data set listed under Cavia porcellus [7], 12.6 nM.

For the compound `CCC(C)C(=O)OC[N+]1(C)CCCC1C` (stereo unspecified), the Kb in the data set listed under Cavia porcellus [6] was 12600 nM. For the same compound, the Activity entry in data set [8] is “No activity”.

`CC[N+](CC)(CC)COC(=O)C1(c2ccccc2)CC1.[Cl-]` showed a K obs in data set [11] of 0.00055 min⁻¹. In the data set filed under Cavia porcellus [4], the pA2 entry was “No activity”. In data set [3], this compound showed a half-life of 21 h.

Regarding `C[N+]1(C2OC(=O)c3ccccc32)CCCC1` (stereo unspecified), in the data set listed under Cavia porcellus [30], the pA2 entry is “No activity”. The Activity result in data set [31] is “No activity”.

Usually half-life stands for how long it takes for the measured level to halve. Low values mean rapid decline, high ones slow decline.
